Data reported in ChEMBL document CHEMBL4602702, “Red-Emitting Dibenzodiazepinone Derivatives as Fluorescent Dualsteric Probes for the Muscarinic Acetylcholine M2 Receptor” (J Med Chem, 2020).

What was measured:
[1] = biological target: T1, Muscarinic acetylcholine receptor M2 (Homo sapiens) (UniProt P08172); experiment: Binding affinity to human muscarinic M2 receptor expressed in CHO-K9 cells assessed as dissociation rate constant at 22 +/- 1 degree C preincubated for 110 mins followed by atropine addition by flow cytometric saturation binding study; type: cell-based
T1 sequence (whole entry): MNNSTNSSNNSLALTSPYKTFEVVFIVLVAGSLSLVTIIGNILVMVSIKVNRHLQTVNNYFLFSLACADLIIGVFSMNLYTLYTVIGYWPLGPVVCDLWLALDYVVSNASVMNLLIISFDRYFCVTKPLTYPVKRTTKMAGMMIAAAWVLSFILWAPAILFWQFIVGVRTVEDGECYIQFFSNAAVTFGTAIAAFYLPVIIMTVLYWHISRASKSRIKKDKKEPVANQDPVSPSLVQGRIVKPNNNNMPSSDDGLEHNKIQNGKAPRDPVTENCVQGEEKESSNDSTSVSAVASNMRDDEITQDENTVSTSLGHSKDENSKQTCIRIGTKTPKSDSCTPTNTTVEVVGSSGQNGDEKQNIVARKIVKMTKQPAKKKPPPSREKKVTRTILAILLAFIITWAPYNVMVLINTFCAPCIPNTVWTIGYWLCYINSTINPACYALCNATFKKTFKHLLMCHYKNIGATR
In short: (§1)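 Dissociation followed by flow cytometry at 22 °C over 9 h. koff from three-parameter incomplete monophasic decline fit; three or four experiments in duplicate.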

[2] = biological target: T1, Muscarinic acetylcholine receptor M2 (Homo sapiens); experiment: Binding affinity to human muscarinic M2 receptor expressed in CHO-K9 cells assessed as dissociation rate constant at 22 +/- 1 degree C preincubated for 120 mins followed by atropine addition by flow cytometric saturation binding study; type: cell-based; in short: as §1

| K [1] [min⁻¹] | K [2] [min⁻¹] | Compound |
| --- | --- | --- |
| 0.0031 |  | CC1(C)C(/C=C/C=C/C=C2/N(CCCCCC(=O)NCc3cc(C(=O)NCCNC(=O)CCc4cn(CCCCC5CCN(CC(=O)N6c7ccccc7NC(=O)c7ccccc76)CC5)cn4)cc(C(=O)NCCNC(=O)CCc4cn(CCCCC5CCN(CC(=O)N6c7ccccc7NC(=O)c7ccccc76)CC5)cn4)c3)c3ccc(S(=O)(=O)O)cc3C2(C)C)=[N+](CCCCS(=O)(=O)[O-])c2ccccc21.O=C(O)C(F)(F)F.O=C(O)C(F)(F)F.O=C(O)C(F)(F)F |
|  | 0.0069 | CC1(C)C(/C=C/C=C/C=C2/N(CCCCCC(=O)NCCNC(=O)CCc3cn(CCCCC4CCN(CC(=O)N5c6ccccc6NC(=O)c6ccccc65)CC4)cn3)c3ccc(S(=O)(=O)O)cc3C2(C)C)=[N+](CCCCS(=O)(=O)[O-])c2ccccc21.O=C(O)C(F)(F)F |
